The text below walks through data of ChEMBL document CHEMBL1128226, “Phosphinyl acid-based bisubstrate analog inhibitors of Ras farnesyl protein transferase” (J Med Chem, 1995).

pIC50: −log10 of the molar value.

The target of assay [1] is T1, Protein farnesyltransferase (Homo sapiens, UniProt P49354+P49356). Description: Inhibition of Ras Farnesyltransferase obtained from pig brain; 'a' indicates prodrug. More on the design: species or system Sus scrofa. The note with it: target entry is the homologue from another species. Put shortly:
(§1)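 Pig brain FPT purified about 2000-fold over crude cytosol. Reaction contains 1 μM [3H]FPP, 7 μM recombinant p21 H-Ras (E. coli, partially purified), 25 mM MgCl2, 10 mM DTT and 100 mM HEPES 7.4, with inhibitor usually 360 to 0.02 μM. Run 1 h at 37 °C, then SDS/TCA precipitation, filtration and scintillation counting. Triplicate points; IC50 from % control vs log concentration; each compound tested at least twice.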

Assay [2] has as its system Geranylgeranyl transferase type I (Sus scrofa). Description: Inhibition of Geranylgeranyl transferase type I from porcine brain tissue; 'a' indicates prodrug.
The target in assay [3] is T1, Protein farnesyltransferase. Put plainly: Inhibition of Ras Farnesyltransferase enzyme from pig brain. Also noted: species or system Sus scrofa. The conditions noted are these: target entry is the homologue from another species; read-out: I50. Put shortly: as §1
The target of assay [4] is Geranylgeranyl transferase type I (Homo sapiens, UniProt P49354+P53609). Description: Inhibition of Geranylgeranyl transferase type I from porcine brain tissue. More on the design: species or system Sus scrofa. The conditions noted are these: target entry is the homologue from another species; read-out: I50. Summed up:
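Porcine brain GGT-I, partially purified; substrates 12 μM bacterially expressed p21 rasCVLL and 0.5 μM [3H]GGPP (19.3 Ci/mmol), with 10 mM DTT, 5 mM MgCl2, 5 μM ZnCl2, 100 mM HEPES pH 7.4. Incubated 1 h at 37 °C. Protein precipitated with SDS/TCA, filtered, radioactivity counted. Triplicates, SEM reported; IC50 determined.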

For assay [5], the target named is T1, Protein farnesyltransferase. Description: Inhibition of Ras Farnesyltransferase from pig brain. More on the design: species or system Sus scrofa. The conditions noted are these: target entry is the homologue from another species; read-out: I50. Put shortly: as §1

Take `COC(=O)[C@H](CCSC)NC(=O)[C@@H](NC(=O)[C@@H](NC(=O)CCP(=O)(O)C/C=C(\C)CC/C=C(\C)CCC=C(C)C)C(C)C)C(C)C`: the I50 result in assay [1] is “Prepared and evaluated as prodrugs”; in assay [2], “Prepared and evaluated as prodrugs”.

Consider `CSCC[C@H](NC(=O)[C@@H](NC(=O)[C@@H](NC(=O)COP(=O)(O)C/C=C(\C)CC/C=C(\C)CCC=C(C)C)C(C)C)C(C)C)C(=O)O`, for which the pIC50 in assay [3] is 8.21; in assay [4], 5.00.

As to `CSCC[C@H](NC(=O)[C@@H](NC(=O)[C@@H](NC(=O)CCP(=O)(O)C/C=C(\C)CC/C=C(\C)CCC=C(C)C)C(C)C)C(C)C)C(=O)O`, the pIC50 is 8.22 in assay [5] and 4.68 in assay [4].

For `CC(C)=CCC/C(C)=C/CC/C(C)=C/CP(=O)(O)OCC(=O)N[C@H](C(=O)N[C@@H](CC(C)C)C(=O)N[C@@H](CO)C(=O)O)C(C)C`, the pIC50 was 7.22 in assay [3] and 4.23 in assay [4].

As for `COC(=O)[C@H](CCSC)NC(=O)[C@@H](NC(=O)[C@@H](NC(=O)COP(=O)(O)C/C=C(\C)CC/C=C(\C)CCC=C(C)C)C(C)C)C(C)C`, the I50 result in assay [1] is “Prepared and evaluated as prodrugs”; in assay [2], “Prepared and evaluated as prodrugs”.
